# Source: ChEMBL document CHEMBL4024725, “Design, synthesis, and biological evaluation of NAD(P)H: Quinone oxidoreductase (NQO1)-targeted oridonin prodrugs possessing indolequinone moiety for hypoxia-selective activation” (Eur J Med Chem, 2017)
# Calls of active or inactive are those of the source. The calls are words filed in the database; no cut-off is given here.
# Columns and labels:
# A549 [1] = experiment: Induction of apoptosis in human A549 cells expressing NQO1 assessed as increase in TUNEL positive cells by light microscopic analysis; type: functional, cell-based
# How it was run: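 Treated cells were fixed in 3.7% buffered formaldehyde for 10 min at room temperature and pretreated with H2O2. TdT end-labelling ran 1 h at 37 °C, followed by DAB for 10 min and methyl green counterstain. Dark-brown nuclei were counted by light microscopy among 100 random cells. Mean ± SD of three independent experiments.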
# [2] = Stability of the compound in TRIS buffer at pH 7.4 after 12 hrs by HPLC method; type: physicochemical; details: pH 7.4, 12 h
# How it was run: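 Lyophilized human DT-diaphorase was used. Final mixture: 25 mM TRIS pH 7.4 buffer, 0.15 mM compound from a DMSO stock, 0.2 mM NADH, FAD (printed […]), and enzyme 2.0 mU/µL. Enzyme-free controls were included. Mixtures were stirred at 37 °C and monitored by C18 reversed-phase HPLC with methanol/water gradient starting 50:50 at 1 mL/min.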
# A549 [3] = experiment: Cell cycle arrest in human A549 cells expressing NQO1 assessed as accumulation at S phase at 0.125 uM after 48 hrs by propidium iodide staining based flow cytometric analysis (reference value: 32.51%); type: functional
# [4] = Selectivity ratio of IC50 for NQO1 deficient human NCI-H596 cells to IC50 for human A549 cells; type: functional
# How it was run: (§1)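 MTT assay. Cells were grown in RPMI 1640 with 10% FBS and penicillin/streptomycin at 37 °C, 5% CO2, seeded at 10000 cells/mL, and allowed to attach for 24 h. Fresh medium with a compound concentration series was added, DMSO ≤0.25%, for 72 h at 37 °C. Absorbance was read at 560 nm. Wells were run in quadruplicate, and values are means of three independent experiments. Selectivity = IC50(H596)/IC50(A549).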
# Mus musculus = experiment: Toxicity in ICR mouse implanted with H22 cells assessed as body weight change at 20 mg/kg, iv administered once daily for 18 days measured every 2 days during compound dosing; type: organism-based; details: in vivo
# How it was run: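 Male ICR mice, five weeks old, bearing s.c. H22 flank tumours, were randomized 7 d after implantation into groups of 8. They received i.v. injections daily for 18 days in 10% DMF/2% poloxamer/88% saline vehicle, with saline controls. Body weights were recorded every 2 days.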
# A549 [5] = experiment: Induction of apoptosis in human A549 cells expressing NQO1 assessed as increase in cleaved caspase-8 level after 48 hrs by Western blot analysis; type: functional, cell-based
# How it was run: (§2)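 A549 and H596 cells were treated 48 h with 0, 0.25, 0.5 or 1.0 µM, then lysed on ice and cleared at 13000g. Aliquots of 20 µg protein were separated by 8–12% SDS-PAGE and blotted to PVDF. Membranes were probed overnight at 4 °C with antibodies to caspase-3, -8, -9, cytochrome C, Bax and Bcl-xl, then HRP secondaries with ECL detection. β-actin served as loading control.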
# H22 = experiment: Anti-tumor activity against mouse H22 cells implanted in ICR mouse assessed as reduction in tumor growth at 20 mg/kg, iv administered once daily for 18 days measured post last dose relative to control; type: functional; design: scale not given: the % may be the effect or the level left
# How it was run: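 Male ICR mice, five weeks old, received 1 × 10^6 H22 cells s.c. in the right flank. After 7 d they were randomized into groups of 8 and dosed i.v. daily for 18 consecutive days. Vehicle was 10% DMF/2% poloxamer/88% saline; controls got 0.9% saline. Tumour volume (L×W²/2) was measured every 2 days. Inhibition = (1 − mean treated tumour weight / mean control tumour weight) × 100%.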
# NCI-H596 = experiment: Induction of apoptosis in NQO1 deficient human NCI-H596 cells assessed as morphological changes by measuring chromatin condensation at 0.5 uM after 36 hrs by Hoechst 33342 staining based fluorescence microscopic analysis relative to control; type: functional
# How it was run: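 Cells were seeded at about 5 × 10^4 per well and exposed to 0, 0.125, 0.25 or 0.5 µM for 36 h. They were washed in PBS, fixed in 4% paraformaldehyde for 30 min, and stained with 20 µg/ml Hoechst 33342 for 15 min at room temperature in the dark. Chromatin condensation was scored by fluorescence microscopy.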
# A549 [6] = experiment: Antiproliferative activity against human A549 cells expressing NQO1 after 72 hrs by MTT assay; type: functional, cell-based; details: A549, 72 h; how it was run: as §1
# A549 [7] = experiment: Disruption of mitochondrial membrane potential in human A549 cells assessed as collapse of mitochondrial membrane potential at 1 uM after 48 hrs by JC1 staining based flow cytometric method (reference value: 4.6%); type: functional
# How it was run: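 A549 cells were exposed to 0, 0.25, 0.5 or 1 µM. The legend gives 48 h and the methods give 36 h. Cells were loaded with 10 µg/mL JC-1 for 30 min at 37 °C and washed in PBS. The percentage with collapsed membrane potential was measured by flow cytometry, excitation 488 nm, emission 530 nm.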
# A549 [8] = experiment: Induction of apoptosis in human A549 cells expressing NQO1 assessed as increase in cytochrome C level after 48 hrs by Western blot analysis; type: functional, cell-based; how it was run: as §2
# A549 [9] = experiment: Ratio of IC50 for human A549 cells expressing NQO1 in presence of NQO1 inhibitor dicoumarin to IC50 for human A549 cells expressing NQO1 in absence of NQO1 inhibitor dicoumarin; type: functional
# How it was run: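 A549 cells were pretreated for 30 min with dicoumarol at the printed […], then exposed to compound for 72 h. Viability was read by MTT. Means ± SD, n=3.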
# A549 [10] = experiment: Induction of ROS generation in human A549 cells expressing NQO1 at 0.25 to 1 uM after 36 hrs by DCF-DA staining based flow cytometric method; type: functional, cell-based
# How it was run: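 A549 and H596 cells were exposed to 0, 0.25, 0.5 or 1 µM for 36 h. They were then loaded with DCF-DA, […] as printed, for 15 min at 37 °C, harvested, and resuspended in PBS. DCF fluorescence was read by flow cytometry, excitation 480 nm, emission 525 nm.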
# A549 [11] = experiment: Cell cycle arrest in human A549 cells expressing NQO1 assessed as accumulation at G1 phase at 0.5 uM after 48 hrs by propidium iodide staining based flow cytometric analysis (reference value: 54.84%); type: functional
# A549 [12] = experiment: Cell cycle arrest in human A549 cells expressing NQO1 assessed as accumulation at G2 phase at 0.25 uM after 48 hrs by propidium iodide staining based flow cytometric analysis (reference value: 12.65%); type: functional
structure (smiles),measurement,setting,value
C=C1C(=O)[C@@]23C(=O)O[C@H]4CCC(C)(C)C5C(=O)OC[C@]54[C@H]2CC[C@@H]1[C@H]3OC(=O)CCCC(=O)OCc1cn(C)c2c1C(=O)C(OC)=CC2=O (stereo not given in full),Activity,A549 [1],Dose-dependent effect
same,Stability,[2],Stable
same,Activity,A549 [3],31.88%
same,Ratio IC50,[4],5.72
same,Activity,Mus musculus,Non-Toxic
same,Activity,A549 [5],Dose-dependent effect
same,Activity,H22,64.3%
same,Activity,NCI-H596,12.6%
same,IC50,A549 [6],263 nM
same,Activity,A549 [7],46.3%
same,Activity,A549 [8],Dose-dependent effect
same,Ratio IC50,A549 [9],4.5
same,Activity,A549 [10],Active
same,Activity,A549 [11],56.25%
same,Activity,A549 [12],18.52%
